Experimental data: ChEMBL document CHEMBL1125552, “Synthesis and biological evaluation of novel potent antagonists of the bombesin/gastrin releasing peptide receptor” (1992)
Where a SMILES comes first, the peptide text is derived from it. The star is where a group is joined. X1 = CSCC[C@H](NC[C@H](CC(C)C)N*)C(N)=O; X2 = CC(=O)NC[C@H](CC(C)C)N*; For = O=C*

Key:
Assay type in all cases: functional
[1] = biological target: Gastrin-releasing peptide receptor (Rattus norvegicus) (UniProt P52500); test: Tested for the inhibition of Bombesin-stimulated amylase release at 5 uM concentration in rat pranceatic acini
Sequence of Gastrin-releasing peptide receptor (Rattus norvegicus) (P52500 whole entry): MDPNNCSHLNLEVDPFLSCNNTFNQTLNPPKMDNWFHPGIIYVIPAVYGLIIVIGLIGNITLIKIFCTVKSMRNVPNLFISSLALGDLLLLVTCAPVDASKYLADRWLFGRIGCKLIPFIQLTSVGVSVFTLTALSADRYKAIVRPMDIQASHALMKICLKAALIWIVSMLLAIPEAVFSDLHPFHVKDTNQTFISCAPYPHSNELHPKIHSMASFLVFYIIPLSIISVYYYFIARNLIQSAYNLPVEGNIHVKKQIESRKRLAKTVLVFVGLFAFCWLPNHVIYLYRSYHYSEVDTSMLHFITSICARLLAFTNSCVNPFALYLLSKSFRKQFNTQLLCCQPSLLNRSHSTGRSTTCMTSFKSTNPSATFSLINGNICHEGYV
How it was run: (§1)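 Dispersed rat pancreatic acini prepared by collagenase digestion (300 units/20 mL), washed through 4% BSA. Incubated 30 min at 37 °C under 100% oxygen in HEPES buffer (pH 7.4) with 0.5 mM CaCl₂, 1% albumin and trypsin inhibitor, with peptide plus 0.2 nM BN. Amylase (Phadebas test) released, as percent of initial acinar content, normalized to BN alone; triplicate measurements.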

[2] = biological target: Gastrin-releasing peptide receptor (Rattus norvegicus) (UniProt P52500); test: Tested for the inhibition of Bombesin-stimulated amylase release at 5 uM concentration in the presence of 0.2 nM of bombesin in rat pranceatic acini; how it was run: as §1
[3] = biological target: Gastrin-releasing peptide receptor (Rattus norvegicus) (UniProt P52500); test: Tested for the inhibition of Bombesin-stimulated amylase release at 50 nM concentration in the presence of 0.2 nM of bombesin in rat pranceatic acini; how it was run: as §1
[4] = biological target: Gastrin-releasing peptide receptor (Rattus norvegicus) (UniProt P52500); test: Tested for the inhibition of Bombesin-stimulated amylase release in the presence of 0.2 nM of bombesin in rat pranceatic acini; how it was run: as §1
[5] = biological target: Gastrin-releasing peptide receptor (Rattus norvegicus) (UniProt P52500); test: Tested for the inhibition of bombesin-stimulated amylase release in rat pranceatic acini; how it was run: as §1
[6] = biological target: Gastrin-releasing peptide receptor (Rattus norvegicus) (UniProt P52500); test: Tested for the inhibition of Bombesin-stimulated amylase release at 50 nM concentration in rat pranceatic acini; how it was run: as §1

CC(=O)NC[C@H](CC(C)C)NC(=O)[C@H](Cc1c[nH]cn1)NC(=O)CNC(=O)[C@@H](NC(=O)[C@H](C)NC(=O)[C@H](Cc1c[nH]c2ccccc12)NC(=O)[C@H](Cc1c[nH]cn1)NC(=O)[C@H](N)Cc1ccccc1)C(C)C
Release [1]: 3% | Release [2]: 3.4% | Release [3]: 9% | Release [4]: 15.7% | Release [5]: 3%

CC(=O)NC[C@H](CC(C)C)NC(=O)[C@H](Cc1c[nH]cn1)NC(=O)CNC(=O)[C@@H](NC(=O)[C@H](C)NC(=O)[C@H](Cc1c[nH]c2ccccc12)NC(=O)[C@H](CCC(N)=O)NC(=O)[C@@H](Cc1ccccc1)NC(C)=O)C(C)C
Release [2]: 4.3% | Release [3]: 14.8% | Release [4]: 16.5% | Release [5]: 3%

CN[C@H](Cc1ccccc1)C(=O)N[C@@H](Cc1c[nH]c2ccccc12)C(=O)N[C@@H](C)C(=O)N[C@H](C(=O)NCC(=O)N[C@@H](Cc1c[nH]cn1)C(=O)N[C@H](CN[C@@H](CCSC)C(N)=O)CC(C)C)C(C)C
Release [1]: 12.2% | Release [2]: 14.3% | Release [6]: 7.2% | Release [3]: 16% | Release [4]: 21.2% | Release [5]: 6.4%

CC(=O)NC[C@H](CC(C)C)NC(=O)[C@H](Cc1c[nH]cn1)NC(=O)CNC(=O)[C@@H](NC(=O)[C@H](C)NC(=O)[C@H](Cc1c[nH]c2ccccc12)NC(=O)[C@H](CCC(N)=O)NC(=O)[C@H](N)Cc1ccccc1)C(C)C
Release [2]: 3.6% | Release [3]: 10.3% | Release [4]: 14.6% | Release [5]: 3.3%

CC(=O)NC[C@H](CC(C)C)NC(=O)[C@H](Cc1c[nH]cn1)NC(=O)CNC(=O)[C@@H](NC(=O)[C@H](C)NC(=O)[C@H](Cc1cn(C=O)c2ccccc12)NC(=O)[C@H](Cc1c[nH]cn1)NC(=O)[C@H](N)Cc1ccccc1)C(C)C
Release [1]: 3.1% | Release [2]: 4.8% | Release [3]: 16.2% | Release [4]: 20.3% | Release [5]: 3.2%

CSCC[C@H](NC[C@H](CC(C)C)NC(=O)[C@H](Cc1c[nH]cn1)NC(=O)CNC(=O)[C@@H](NC(=O)[C@H](C)NC(=O)[C@H](Cc1c[nH]c2ccccc12)NC(C)=O)C(C)C)C(N)=O (Ac-WAVGH-X1)
Release [1]: 4.7% | Release [2]: 16.1% | Release [6]: 4.7% | Release [3]: 17.9% | Release [4]: 17.8% | Release [5]: 4.8%

CC(=O)NC[C@H](CC(C)C)NC(=O)[C@H](Cc1c[nH]cn1)NC(=O)CNC(=O)[C@@H](NC(=O)[C@H](C)NC(=O)[C@H](Cc1c[nH]c2ccccc12)NC(=O)[C@H](Cc1c[nH]cn1)NC(=O)[C@H](CCC(N)=O)NC(C)=O)C(C)C (Ac-QHWAVGH-X2)
Release [1]: 3.6% | Release [2]: 4% | Release [3]: 12.2% | Release [4]: 15.9% | Release [5]: 3.1%

CN[C@@H](Cc1ccccc1)C(=O)N[C@@H](Cc1c[nH]cn1)C(=O)N[C@@H](Cc1c[nH]c2ccccc12)C(=O)N[C@@H](C)C(=O)N[C@H](C(=O)NCC(=O)N[C@@H](Cc1c[nH]cn1)C(=O)N[C@@H](CC(C)C)CN(C=O)[C@@H](CCSC)C(N)=O)C(C)C
Release [1]: 9% | Release [2]: 9.9% | Release [4]: 9.4% | Release [5]: 3.5%

CSCC[C@H](NC[C@H](CC(C)C)NC(=O)[C@H](Cc1c[nH]cn1)NC(=O)CNC(=O)[C@@H](NC(=O)[C@H](C)NC(=O)[C@H](Cc1c[nH]c2ccccc12)NC(=O)[C@H](CC(N)=O)NC(=O)CN)C(C)C)C(N)=O
Release [1]: 6.5% | Release [2]: 24.5% | Release [6]: 7.6% | Release [3]: 22.7% | Release [4]: 19.3% | Release [5]: 5.1%

CSCC[C@@H](C(N)=O)N(C=O)C[C@H](CC(C)C)NC(=O)[C@H](Cc1c[nH]cn1)NC(=O)CNC(=O)[C@@H](NC(=O)[C@H](C)NC(=O)[C@H](Cc1c[nH]c2ccccc12)NC(=O)[C@H](Cc1c[nH]cn1)NC(=O)[C@@H](Cc1ccccc1)NC(=O)CN)C(C)C
Release [1]: 13.3% | Release [2]: 11.6% | Release [4]: 10.4% | Release [5]: 3.7%

CC(C)C[C@@H](CN[C@@H](CC(C)C)C(N)=O)NC(=O)[C@H](Cc1c[nH]cn1)NC(=O)CNC(=O)[C@@H](NC(=O)[C@H](C)NC(=O)[C@H](Cc1c[nH]c2ccccc12)NC(=O)[C@H](CCC(N)=O)NC(=O)[C@H](CC(N)=O)NC(=O)CNC(=O)[C@H](CC(C)C)NC(=O)[C@H](CCCN=C(N)N)NC(=O)[C@H](CCC(N)=O)NC(=O)[C@@H]1CCC(=O)N1)C(C)C
Release [1]: 2.7% | Release [2]: 6.2% | Release [6]: 3% | Release [3]: 11.6% | Release [4]: 17.4% | Release [5]: 2.8%

CC(=O)NC[C@H](CC(C)C)NC(=O)[C@H](Cc1c[nH]cn1)NC(=O)CNC(=O)[C@@H](NC(=O)[C@H](C)NC(=O)[C@H](Cc1c[nH]c2ccccc12)NC(=O)[C@H](Cc1c[nH]cn1)NC(=O)[C@@H](Cc1ccccc1)NC(C)=O)C(C)C
Release [1]: 3.6% | Release [2]: 3.7% | Release [3]: 16.7% | Release [4]: 20.2% | Release [5]: 2.9%

CN[C@H](Cc1ccccc1)C(=O)N[C@@H](Cc1c[nH]cn1)C(=O)N[C@@H](Cc1c[nH]c2ccccc12)C(=O)N[C@@H](C)C(=O)N[C@H](C(=O)NCC(=O)N[C@@H](Cc1c[nH]cn1)C(=O)N[C@@H](CC(C)C)CN(C=O)[C@@H](CCSC)C(N)=O)C(C)C
Release [1]: 9.1% | Release [2]: 12.9% | Release [4]: 9.4% | Release [5]: 3.5%

CC(=O)NC[C@H](CC(C)C)NC(=O)[C@H](Cc1c[nH]cn1)NC(=O)CNC(=O)[C@@H](NC(=O)[C@H](C)NC(=O)[C@H](Cc1cn(C=O)c2ccccc12)NC(=O)[C@H](Cc1c[nH]cn1)NC(=O)[C@H](CCC(N)=O)NC(C)=O)C(C)C (Ac-QHW(For)AVGH-X2)
Release [2]: 12.5% | Release [3]: 15.8% | Release [4]: 16% | Release [5]: 3.2%

CCCCC[C@H](CC(C)C)NC(=O)[C@H](Cc1c[nH]cn1)NC(=O)CNC(=O)[C@@H](NC(=O)[C@H](C)NC(=O)[C@H](Cc1c[nH]c2ccccc12)NC(=O)[C@@H](Cc1c[nH]cn1)NC(=O)C(C)(C)C)C(C)C
Release [1]: 6% | Release [2]: 6.3% | Release [6]: 5.1% | Release [3]: 6.3% | Release [4]: 17.4% | Release [5]: 5.3%

CSCC[C@H](NC[C@H](CC(C)C)NC(=O)[C@H](Cc1c[nH]cn1)NC(=O)CNC(=O)[C@@H](NC(=O)[C@H](C)NC(=O)[C@@H](N)Cc1c[nH]c2ccccc12)C(C)C)C(N)=O (H-WAVGH-X1)
Release [1]: 5.3% | Release [2]: 18.1% | Release [6]: 5.4% | Release [3]: 20.8% | Release [4]: 17.6% | Release [5]: 4.9%

CSCC[C@@H](C(N)=O)N(C=O)C[C@H](CC(C)C)NC(=O)[C@H](Cc1c[nH]cn1)NC(=O)CNC(=O)[C@@H](NC(=O)[C@H](C)NC(=O)[C@H](Cc1c[nH]c2ccccc12)NC(=O)[C@H](Cc1c[nH]cn1)NC(=O)[C@H](CC(N)=O)NC(=O)CN)C(C)C
Release [1]: 9.2% | Release [2]: 13.1% | Release [4]: 9.4% | Release [5]: 3.5%

CC(=O)NC[C@H](CC(C)C)NC(=O)[C@H](Cc1c[nH]cn1)NC(=O)CNC(=O)[C@@H](NC(=O)[C@H](C)NC(=O)[C@H](Cc1c[nH]c2ccccc12)NC(=O)[C@H](Cc1c[nH]cn1)NC(=O)[C@@H](N)CCC(N)=O)C(C)C (H-QHWAVGH-X2)
Release [1]: 3.6% | Release [2]: 8.2% | Release [3]: 14.5% | Release [4]: 14.4% | Release [5]: 3.6%

CSCC[C@H](NC[C@H](CC(C)C)NC(=O)[C@H](Cc1c[nH]cn1)NC(=O)CNC(=O)[C@@H](NC(=O)[C@H](C)NC(=O)[C@H](Cc1c[nH]c2ccccc12)NC(=O)[C@H](N)Cc1ccccc1)C(C)C)C(N)=O
Release [1]: 5.7% | Release [2]: 13.1% | Release [6]: 5.3% | Release [3]: 19.6% | Release [4]: 18.3% | Release [5]: 5.3%

CSCC[C@@H](C(N)=O)N(C=O)C[C@H](CC(C)C)NC(=O)[C@H](Cc1c[nH]cn1)NC(=O)CNC(=O)[C@@H](NC(=O)[C@H](C)NC(=O)[C@H](Cc1c[nH]c2ccccc12)NC(=O)[C@H](Cc1c[nH]cn1)NC(=O)[C@H](N)Cc1ccccc1)C(C)C
Release [1]: 10.3% | Release [2]: 13% | Release [4]: 10.4% | Release [5]: 3.7%
